{"source": "paper PMC3355950", "about": "(The Journal of Neuroscience, 2012)", "key": {"GluN1/GluN2B": {"target": "GluN1/GluN2B (Rattus norvegicus, UniProt P35439+Q00960)", "sequence (Q00960 27-1482, other chains not shown)": "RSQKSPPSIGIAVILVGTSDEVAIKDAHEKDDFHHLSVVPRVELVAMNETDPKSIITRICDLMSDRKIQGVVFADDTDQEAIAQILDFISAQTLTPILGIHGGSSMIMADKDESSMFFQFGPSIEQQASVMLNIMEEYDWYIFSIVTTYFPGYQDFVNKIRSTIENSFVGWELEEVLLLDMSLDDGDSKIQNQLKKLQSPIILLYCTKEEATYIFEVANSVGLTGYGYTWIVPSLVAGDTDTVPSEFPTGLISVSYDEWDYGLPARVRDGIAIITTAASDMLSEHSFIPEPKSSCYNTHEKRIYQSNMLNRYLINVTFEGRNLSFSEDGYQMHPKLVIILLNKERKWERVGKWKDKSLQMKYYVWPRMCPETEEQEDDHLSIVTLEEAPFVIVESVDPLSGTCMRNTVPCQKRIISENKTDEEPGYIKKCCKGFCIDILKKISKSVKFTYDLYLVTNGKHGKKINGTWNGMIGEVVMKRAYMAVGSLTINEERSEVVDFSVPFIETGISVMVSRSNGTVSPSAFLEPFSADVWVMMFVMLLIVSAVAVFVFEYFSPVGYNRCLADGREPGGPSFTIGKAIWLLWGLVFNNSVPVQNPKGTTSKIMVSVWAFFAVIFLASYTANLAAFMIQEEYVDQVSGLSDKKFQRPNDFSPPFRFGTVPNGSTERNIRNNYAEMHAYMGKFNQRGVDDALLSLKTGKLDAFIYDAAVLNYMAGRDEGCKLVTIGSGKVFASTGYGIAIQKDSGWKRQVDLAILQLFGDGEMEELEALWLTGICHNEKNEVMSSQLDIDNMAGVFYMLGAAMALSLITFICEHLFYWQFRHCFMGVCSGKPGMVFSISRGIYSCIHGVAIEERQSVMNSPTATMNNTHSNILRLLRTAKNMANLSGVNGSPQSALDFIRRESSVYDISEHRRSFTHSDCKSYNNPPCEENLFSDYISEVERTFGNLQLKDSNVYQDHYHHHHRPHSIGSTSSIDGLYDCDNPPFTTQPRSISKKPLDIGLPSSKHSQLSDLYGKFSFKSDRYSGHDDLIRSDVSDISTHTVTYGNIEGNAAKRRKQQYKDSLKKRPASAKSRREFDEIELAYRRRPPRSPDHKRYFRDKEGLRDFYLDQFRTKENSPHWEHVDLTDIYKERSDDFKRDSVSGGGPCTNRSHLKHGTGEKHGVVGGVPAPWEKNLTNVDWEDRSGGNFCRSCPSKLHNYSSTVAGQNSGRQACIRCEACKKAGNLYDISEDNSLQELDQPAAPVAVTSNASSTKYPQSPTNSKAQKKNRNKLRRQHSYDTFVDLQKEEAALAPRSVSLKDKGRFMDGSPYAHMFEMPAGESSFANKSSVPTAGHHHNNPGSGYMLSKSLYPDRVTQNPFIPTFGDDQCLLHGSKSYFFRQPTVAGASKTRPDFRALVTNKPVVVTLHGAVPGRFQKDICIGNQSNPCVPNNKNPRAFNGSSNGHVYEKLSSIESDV", "test": "Two-electrode voltage-clamp recordings, Xenopus oocytes", "type": "cell-based", "conditions": "100 μM glutamate + 3 μM glycine; N.E. = no effect at 10 μM TCN-201"}, "GluN1/GluN2C": {"target": "GluN1/GluN2C (Rattus norvegicus, UniProt P35439+Q00961)", "sequence (Q00961 20-1237, other chains not shown)": "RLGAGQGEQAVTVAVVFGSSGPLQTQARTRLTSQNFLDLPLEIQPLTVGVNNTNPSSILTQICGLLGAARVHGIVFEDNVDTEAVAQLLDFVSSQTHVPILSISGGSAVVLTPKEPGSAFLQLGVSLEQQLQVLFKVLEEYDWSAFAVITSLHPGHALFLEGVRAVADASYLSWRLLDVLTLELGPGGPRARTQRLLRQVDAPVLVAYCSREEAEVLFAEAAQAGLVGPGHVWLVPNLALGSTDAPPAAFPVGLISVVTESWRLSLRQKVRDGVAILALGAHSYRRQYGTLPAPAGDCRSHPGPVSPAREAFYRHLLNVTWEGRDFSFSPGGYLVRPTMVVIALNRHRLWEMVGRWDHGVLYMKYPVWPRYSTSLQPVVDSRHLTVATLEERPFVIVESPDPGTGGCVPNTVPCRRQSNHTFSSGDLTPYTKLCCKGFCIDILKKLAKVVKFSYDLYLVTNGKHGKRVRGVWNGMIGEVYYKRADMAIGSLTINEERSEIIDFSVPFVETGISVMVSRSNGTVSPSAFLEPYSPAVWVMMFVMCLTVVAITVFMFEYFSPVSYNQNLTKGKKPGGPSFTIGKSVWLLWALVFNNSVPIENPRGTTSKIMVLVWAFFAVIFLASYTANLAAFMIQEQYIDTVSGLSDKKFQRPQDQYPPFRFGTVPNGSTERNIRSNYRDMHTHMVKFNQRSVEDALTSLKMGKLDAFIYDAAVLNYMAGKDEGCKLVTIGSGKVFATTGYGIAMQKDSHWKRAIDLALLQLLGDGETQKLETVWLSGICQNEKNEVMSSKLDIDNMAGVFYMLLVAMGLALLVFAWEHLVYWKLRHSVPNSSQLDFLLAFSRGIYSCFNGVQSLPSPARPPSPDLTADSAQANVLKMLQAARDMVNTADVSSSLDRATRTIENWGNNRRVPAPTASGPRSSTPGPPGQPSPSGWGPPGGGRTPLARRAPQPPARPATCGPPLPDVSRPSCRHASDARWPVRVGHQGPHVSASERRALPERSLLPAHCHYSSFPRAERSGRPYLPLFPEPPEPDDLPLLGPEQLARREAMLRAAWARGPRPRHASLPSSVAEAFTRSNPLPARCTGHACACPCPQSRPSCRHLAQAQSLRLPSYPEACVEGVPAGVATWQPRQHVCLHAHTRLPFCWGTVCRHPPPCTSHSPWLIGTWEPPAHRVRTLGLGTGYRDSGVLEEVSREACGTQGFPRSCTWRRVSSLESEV", "test": "Two-electrode voltage-clamp recordings, Xenopus oocytes", "type": "cell-based", "conditions": "100 μM glutamate + 3 μM glycine; N.E. = no effect at 10 μM TCN-201", "method_in_brief": "(§1)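 cRNA from linearized constructs injected into female Xenopus laevis oocytes. Two-electrode voltage clamp done 3–4 d later at 23°C, holding at −40 mV, in 90 NaCl, 1 KCl, 10 HEPES, 0.5 BaCl₂, 0.01 EDTA (mM), pH 7.4. […] Max inhibition is (control − residual at saturating compound)/control.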"}, "GluN1/GluN2D": {"target": "GluN1/GluN2D (Rattus norvegicus, UniProt P35439+Q62645)", "sequence (Q62645 28-1323, other chains not shown)": "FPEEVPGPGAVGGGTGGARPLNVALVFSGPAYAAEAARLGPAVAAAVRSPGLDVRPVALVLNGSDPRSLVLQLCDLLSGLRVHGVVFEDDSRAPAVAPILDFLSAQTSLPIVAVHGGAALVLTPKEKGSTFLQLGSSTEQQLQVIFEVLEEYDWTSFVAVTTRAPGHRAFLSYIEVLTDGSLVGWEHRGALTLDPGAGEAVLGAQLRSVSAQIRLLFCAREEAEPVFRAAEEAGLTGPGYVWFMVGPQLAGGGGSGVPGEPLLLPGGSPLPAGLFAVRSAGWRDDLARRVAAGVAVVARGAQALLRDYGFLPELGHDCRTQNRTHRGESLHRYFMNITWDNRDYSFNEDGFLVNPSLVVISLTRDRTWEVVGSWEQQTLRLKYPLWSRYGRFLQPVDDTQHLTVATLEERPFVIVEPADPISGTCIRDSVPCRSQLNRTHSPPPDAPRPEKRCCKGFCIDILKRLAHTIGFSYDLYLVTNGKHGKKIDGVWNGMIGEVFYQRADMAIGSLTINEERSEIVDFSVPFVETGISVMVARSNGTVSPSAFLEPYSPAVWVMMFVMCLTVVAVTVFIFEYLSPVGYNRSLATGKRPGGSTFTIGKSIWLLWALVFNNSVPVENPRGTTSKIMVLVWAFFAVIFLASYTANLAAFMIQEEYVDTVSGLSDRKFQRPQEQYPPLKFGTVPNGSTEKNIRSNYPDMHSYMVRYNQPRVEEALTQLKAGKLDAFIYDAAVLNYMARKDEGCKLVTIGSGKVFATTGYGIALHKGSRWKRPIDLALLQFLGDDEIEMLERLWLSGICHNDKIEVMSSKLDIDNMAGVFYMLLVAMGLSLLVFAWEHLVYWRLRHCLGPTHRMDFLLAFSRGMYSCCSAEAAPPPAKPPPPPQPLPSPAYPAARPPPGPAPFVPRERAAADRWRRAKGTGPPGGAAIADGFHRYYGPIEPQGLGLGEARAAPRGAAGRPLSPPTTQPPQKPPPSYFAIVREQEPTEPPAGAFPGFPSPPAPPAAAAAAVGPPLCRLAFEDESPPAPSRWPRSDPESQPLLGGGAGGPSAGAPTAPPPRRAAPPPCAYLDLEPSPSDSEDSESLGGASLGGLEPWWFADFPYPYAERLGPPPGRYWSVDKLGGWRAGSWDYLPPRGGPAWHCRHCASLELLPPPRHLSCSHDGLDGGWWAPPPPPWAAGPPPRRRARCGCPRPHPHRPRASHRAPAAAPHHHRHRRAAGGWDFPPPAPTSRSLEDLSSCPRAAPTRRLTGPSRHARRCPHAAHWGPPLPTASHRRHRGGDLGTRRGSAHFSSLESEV", "test": "Two-electrode voltage-clamp recordings, Xenopus oocytes", "type": "cell-based", "conditions": "100 μM glutamate + 3 μM glycine; N.E. = no effect at 10 μM TCN-201", "method_in_brief": "as §1"}, "GluN1/GluN2A V783L": {"target": "GluN1/GluN2A V783L (Rattus norvegicus, UniProt P35439+Q00959, V783L)", "test": "Two-electrode voltage-clamp recordings, Xenopus oocytes", "type": "cell-based"}, "GluN1/GluN2A M788I": {"target": "GluN1/GluN2A M788I (Rattus norvegicus, UniProt P35439+Q00959, M788I)", "test": "Two-electrode voltage-clamp recordings, Xenopus oocytes", "type": "cell-based", "conditions": "100 μM glutamate + 3 μM glycine"}, "GluN1/GluN2A T793R": {"target": "GluN1/GluN2A T793R (Rattus norvegicus, UniProt P35439+Q00959, T793R)", "test": "Two-electrode voltage-clamp recordings, Xenopus oocytes", "type": "cell-based", "conditions": "100 μM glutamate + 3 μM glycine"}, "GluN1/GluN2A V783W": {"target": "GluN1/GluN2A V783W (Rattus norvegicus, UniProt P35439+Q00959, V783W)", "test": "Two-electrode voltage-clamp recordings, Xenopus oocytes", "type": "cell-based", "conditions": "100 μM glutamate + 3 μM glycine"}, "GluN1/GluN2A P527A": {"target": "GluN1/GluN2A P527A (Rattus norvegicus, UniProt P35439+Q00959, P527A)", "test": "Two-electrode voltage-clamp recordings, Xenopus oocytes", "type": "cell-based", "conditions": "100 μM glutamate + 3 μM glycine"}, "GluN1/GluN2A L780A": {"target": "GluN1/GluN2A L780A (Rattus norvegicus, UniProt P35439+Q00959, L780A)", "test": "Two-electrode voltage-clamp recordings, Xenopus oocytes", "type": "cell-based", "conditions": "100 μM glutamate + 3 μM glycine"}, "GluN1/GluN2A G786A": {"target": "GluN1/GluN2A G786A (Rattus norvegicus, UniProt P35439+Q00959, G786A)", "test": "Two-electrode voltage-clamp recordings, Xenopus oocytes", "type": "cell-based", "conditions": "100 μM glutamate + 3 μM glycine"}, "GluN1/GluN2A M788A": {"target": "GluN1/GluN2A M788A (Rattus norvegicus, UniProt P35439+Q00959, M788A)", "test": "Two-electrode voltage-clamp recordings, Xenopus oocytes", "type": "cell-based", "conditions": "100 μM glutamate + 3 μM glycine"}, "GluN1/GluN2A E789A": {"target": "GluN1/GluN2A E789A (Rattus norvegicus, UniProt P35439+Q00959, E789A)", "test": "Two-electrode voltage-clamp recordings, Xenopus oocytes", "type": "cell-based", "conditions": "100 μM glutamate + 3 μM glycine"}, "[1]": {"target": "GluN1 F754A co-expressed with GluN2A (Rattus norvegicus, UniProt P35439+Q00959, F754A)", "test": "Two-electrode voltage-clamp recordings, Xenopus oocytes", "type": "cell-based", "conditions": "100 μM glutamate + 3 μM glycine"}, "[2]": {"target": "GluN1-1b/GluN2A receptors (Rattus norvegicus, UniProt P35439+Q00959)", "test": "Two-electrode voltage-clamp recordings, Xenopus oocytes", "type": "cell-based", "conditions": "3 μM TCN-201, 30 μM glycine; contains exon 5", "method_in_brief": "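Xenopus laevis oocytes (female) were injected with in vitro transcribed cRNA and recorded by two-electrode voltage clamp 3–4 d after injection at 23°C, holding at −40 mV. Voltage and current electrodes held 0.3 and 3.0 M KCl.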"}, "[3]": {"test": "Maximum solubility in extracellular oocyte recording solution", "type": "physicochemical", "conditions": "aqueous buffer"}, "GluN1/2A-(2D M1M2M3)": {"target": "GluN1/2A-(2D M1M2M3) (Rattus norvegicus, UniProt P35439+Q00959, A555P/A572T/A593R/A604S/F553Y/F579L/F658Y/G610A/H595G/I567T/I571V/K590T/K623R/L565C/N587S/P597S/Q620E/S556A/S569V/S598T/S632L/V575I)", "test": "Two-electrode voltage-clamp recordings, Xenopus oocytes", "type": "cell-based", "conditions": "100 μM glutamate plus 30 μM glycine; vs GluN1/GluN2A"}, "GluN1/2A-ΔATD": {"target": "GluN1/2A-ΔATD (Rattus norvegicus, UniProt P35439+Q00959)", "test": "Two-electrode voltage-clamp recordings, Xenopus oocytes", "type": "cell-based", "conditions": "100 μM glutamate plus 30 μM glycine; vs GluN1/GluN2A"}, "GluN1/2A-(2D S1+S2)": {"target": "GluN1/2A-(2D S1+S2) (Rattus norvegicus, UniProt P35439+Q00959, A414R/D421P/D675E/D715E/DELINS438-452SQLNRTHSPPPDAPRPE/E427G/E790M/F680L/F708Y/G712R/G740R/G786D/H674Q/I408V/I422A/I755V/K454R/K466R/K472G/K668R/K738M/L425I/M788I/N404Q/N432D/N490D/N491G/N696S/P770R/Q661T/Q703S/Q766H/Q774P/R469H/R681K/R692K/R711P/R741K/S407T/S468A/S538A/S677Y/S719Q/S758T/T426S/T433S/T474S/T663S/T706V/T722A/T793R/T797S/V409A/V430I/V471I/V489I/V501F/V506D/V509I/V521I/V718T/V783L/Y676Q/Y700D/Y754K)", "test": "Two-electrode voltage-clamp recordings, Xenopus oocytes", "type": "cell-based", "conditions": "100 μM glutamate plus 30 μM glycine"}, "GluN1/2A-(2D D1)": {"target": "GluN1/2A-(2D D1) (Rattus norvegicus, UniProt P35439+Q00959, A414R/D421P/DELINS438-452SQLNRTHSPPPDAPRPE/E427G/E790M/G786D/I408V/I422A/K454R/K466R/K472G/L425I/M788I/N404Q/N432D/N490D/N491G/P770R/Q766H/Q774P/R469H/S407T/S468A/S538A/T426S/T433S/T474S/T793R/T797S/V409A/V430I/V471I/V489I/V501F/V506D/V509I/V521I/V783L)", "test": "Two-electrode voltage-clamp recordings, Xenopus oocytes", "type": "cell-based", "conditions": "100 μM glutamate plus 30 μM glycine"}}, "data": [{"smiles": "O=C(NNC(=O)c1ccc(CNS(=O)(=O)c2ccc(F)c(Cl)c2)cc1)c1ccccc1", "note": "[TCN-201, 3-chloro-4-fluoro-N-[(4-[(2-(phenylcarbonyl)hydrazino)carbonyl]phenyl)methyl]-benzenesulfonamide]", "values": [{"measurement": "TCN-201 activity IC50", "setting": "GluN1/GluN2B", "result": "did not inhibit and N.E."}, {"measurement": "TCN-201 activity IC50", "setting": "GluN1/GluN2C", "result": "did not inhibit and N.E."}, {"measurement": "TCN-201 activity IC50", "setting": "GluN1/GluN2D", "result": "did not inhibit and N.E."}, {"measurement": "Kb", "setting": "GluN1/GluN2A V783L", "result": 2140, "unit": "nM"}, {"measurement": "TCN-201 activity Max. % inhibition", "setting": "GluN1/GluN2A M788I", "result": "79 ± 3", "unit": "%"}, {"measurement": "TCN-201 activity nH", "setting": "GluN1/GluN2A M788I", "result": 1.3}, {"measurement": "TCN-201 activity Max. % inhibition", "setting": "GluN1/GluN2A T793R", "result": "94 ± 2", "unit": "%"}, {"measurement": "TCN-201 activity nH", "setting": "GluN1/GluN2A T793R", "result": 2.2}, {"measurement": "TCN-201 activity Max. % inhibition", "setting": "GluN1/GluN2A V783W", "result": "95 ± 2", "unit": "%"}, {"measurement": "TCN-201 activity nH", "setting": "GluN1/GluN2A V783W", "result": 1.0}, {"measurement": "TCN-201 activity Max. % inhibition", "setting": "GluN1/GluN2A P527A", "result": "91 ± 3", "unit": "%"}, {"measurement": "TCN-201 activity nH", "setting": "GluN1/GluN2A P527A", "result": 1.4}, {"measurement": "Response, % of control at 10 μM TCN-201", "setting": "GluN1/GluN2A L780A", "result": "67% of control at 10 μM TCN-201"}, {"measurement": "TCN-201 activity Max. % inhibition", "setting": "GluN1/GluN2A G786A", "result": "87 ± 3", "unit": "%"}, {"measurement": "TCN-201 activity nH", "setting": "GluN1/GluN2A G786A", "result": 1.8}, {"measurement": "TCN-201 activity Max. % inhibition", "setting": "GluN1/GluN2A M788A", "result": "90 ± 3", "unit": "%"}, {"measurement": "TCN-201 activity nH", "setting": "GluN1/GluN2A M788A", "result": 1.4}, {"measurement": "TCN-201 activity Max. % inhibition", "setting": "GluN1/GluN2A E789A", "result": "96 ± 1", "unit": "%"}, {"measurement": "TCN-201 activity nH", "setting": "GluN1/GluN2A E789A", "result": 1.4}, {"measurement": "TCN-201 activity Max. % inhibition", "setting": "[1]", "result": "98 ± 1", "unit": "%"}, {"measurement": "TCN-201 activity nH", "setting": "[1]", "result": 1.4}, {"measurement": "Response, % of control", "setting": "[2]", "result": "49 ± 2 % of control"}, {"measurement": "solubility", "setting": "[3]", "result": 18, "unit": "µM"}, {"measurement": "Inhibition by 3 μM TCN-201", "setting": "GluN1/2A-(2D M1M2M3)", "result": "did not reduce inhibition"}, {"measurement": "Inhibition by 3 μM TCN-201", "setting": "GluN1/2A-ΔATD", "result": "did not reduce inhibition"}, {"measurement": "Inhibition by 3 μM TCN-201", "setting": "GluN1/2A-(2D S1+S2)", "result": "abolished"}, {"measurement": "Inhibition by 3 μM TCN-201", "setting": "GluN1/2A-(2D D1)", "result": "eliminated TCN-201 inhibition"}]}]}
